Screening data deposited in PubChem by The Scripps Research Institute Molecular Screening Center.
Only some compounds are listed: those with a hit (about 1.9% of all), similar ones and a draw of the others.
CHRM4 antagonist: CHRM4 antagonism in calcium assay; inhibition, % at 3 µM; CHO-hM4 cells, ACh EC80, Fluo-8 calcium fluorescence; hit rate 0.73% among 360,000; P08173;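 active means inhibition above its plate's cutoff, the mean inhibition of sample wells plus 3 SD, cut at about 27% in these data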;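 further: 0% = acetylcholine EC80 with DMSO and 100% = DMSO without agonist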
CHRM4 PAM: potentiates acetylcholine response at human M4 receptor | hit rate 0.4% among 360,000 | activation, % at 3 µM | P08173 | CHO-K1 hM4/Gqi5, Fluo-8 calcium fluorescence, ACh EC20; 0% = ACh EC20, 100% = maximal ACh | AID 624126;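 active means activation above its plate's cutoff, the mean activation of sample wells plus 3 SD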
M5 ag: CHRM5 agonism in calcium assay; P08912; CHO-K1 hM5 cells, Fluo-8 calcium fluorescence; 0% DMSO wells, 100% maximal acetylcholine response; activation, % at 3 µM; hit rate 0.19% among 360,000; AID 624037;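 active means activation above the run's mean over test compounds plus 3 SD, cut at about 23% in these data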;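 further: signal is peak over basal fluorescence ratio across the kinetic read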
Target sequence (P08912 whole entry, looked up): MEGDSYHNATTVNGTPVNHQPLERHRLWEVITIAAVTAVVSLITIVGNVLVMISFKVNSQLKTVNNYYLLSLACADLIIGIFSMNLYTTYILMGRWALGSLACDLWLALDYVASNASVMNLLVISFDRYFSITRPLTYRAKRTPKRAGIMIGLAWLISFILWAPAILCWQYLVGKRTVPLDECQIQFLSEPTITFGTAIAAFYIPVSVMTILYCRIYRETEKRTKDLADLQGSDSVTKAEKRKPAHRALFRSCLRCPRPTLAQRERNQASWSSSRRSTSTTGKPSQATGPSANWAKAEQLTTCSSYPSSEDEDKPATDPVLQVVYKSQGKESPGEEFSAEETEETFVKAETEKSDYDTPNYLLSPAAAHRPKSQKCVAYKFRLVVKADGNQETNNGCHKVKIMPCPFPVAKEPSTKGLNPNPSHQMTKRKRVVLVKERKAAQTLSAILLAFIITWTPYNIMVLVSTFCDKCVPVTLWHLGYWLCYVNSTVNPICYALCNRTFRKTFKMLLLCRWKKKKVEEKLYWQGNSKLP
CHRM4 agonist: CHRM4 agonism in calcium assay; hit rate 0.14% among 360,000; P08173; activation, % at 3 µM; CHO-K1 hM4/Gqi5, Fluo-8 calcium fluorescence; vehicle 0%, full acetylcholine response 100%;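 active means activation above the run mean over all test wells plus 3 SD, cut at about 32% in these data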;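 further: peak over basal fluorescence ratio per well then scaled between controls; 0% = DMSO wells and 100% = acetylcholine at EC100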
M5 PAM: CHRM5 positive allosteric modulation; P08912; AID 624038; CHO-K1 hM5, Fluo-8 calcium, ACh EC20 PAM; 0% = ACh EC20, 100% = ACh EC100; activation, % at 3 µM; hit rate 0.3% among 360,000;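 active means activation above the run cutoff, the mean activation of all test compounds plus 3 SD, cut at about 18% in these data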
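System: CHO-K1 cell line with stable human muscarinic M5 receptor expression | Also added: EC20 acetylcholine as agonist stimulus | Compound: One concentration, 3 µM final (nominal) | Timing: Fluo-8 loading 80 min at 37 °C plus 30 min room temperature | Measured by: Fluo-8 calcium dye fluorescence, kinetic read | Read-out basis: % activation, ACh-normalized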
M5 antag: antagonists of human muscarinic M5 receptor (CHRM5). P08912. CHO-hM5 cells, Fluo-8 calcium fluorescence, ACh EC80. inhibition, % at 3 µM. hit rate 0.59% among 360,000. AID 624040;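 active means inhibition above a per-plate cutoff, the mean of that plate's test compounds plus 3 SD, cut at about 27% in these data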;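 further: 0% = acetylcholine EC80 with DMSO and 100% = DMSO without agonist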
Active calls of the source: *.

SMILES | CHRM4 antagonist | CHRM4 PAM | M5 ag | CHRM4 agonist | M5 PAM | M5 antag
CCOC(=O)C1=CCC(c2cccn2C(=O)OC(C)(C)C)N(S(=O)(=O)c2ccc(C)cc2)C1 (stereo unspecified) | -17 | 9 | -1 | -2 | 5 | -10
S=C1NC[C@H](Cc2ccccc2)N1CC1CCN(CCCCc2ccccc2)CC1 | 28* | -15 | -3 | 3 | -15 | 23
O=c1cc2c(nn1Cc1ccc(Cl)cc1)-c1ccccc1CC2 | 7 | 9 | -5 | -1 | 30* | 0
CC(Sc1nc(N)cc(=O)[nH]1)C(=O)N1CCOCC1 (stereo unspecified) | -10 | 6 | -2 | 1 | 0 | 2
O=C1CCN(c2ccccc2)N1 | -10 | 2 | -4 | 2 | 5 | 1
O=C(COC(=O)C1CC2C=CC1C2)Nc1cccc(S(=O)(=O)N2CCCCC2)c1 (stereo unspecified) | 3 | -15 | 5 | 17 | -16 | 13
CC1CCN(CCCOc2ccc(OCc3ccccc3)cc2)CC1 | 23 | -18 | -12 | 7 | -21 | 8
CCN(CC)S(=O)(=O)c1cccc(NC(=O)Nc2cccc(C(F)(F)F)c2)c1 | 11 | -15 | 9 | 15 | -16 | 34*
OC(CC#CCN1CCCC1)(c1ccccc1)c1ccccc1 | 88* | -60 | -20 | 0 | -33 | 58*
COc1ccc(CNC(=O)c2sc(=O)n(Cc3ccc(C)cc3)c2C)cc1OC | 3 | 1 | 7 | 7 | -7 | 4
Cn1c(=O)c2c(nc(SCCN3CCCCC3)n2Cc2ccccc2)n(C)c1=O | 28* | -20 | -7 | -1 | -7 | 5
CCN1CCN(c2c(/C=C3\SC(=S)N(Cc4ccco4)C3=O)c(C)c(C#N)c(=O)n2C)CC1 | 7 | -32 | 57* | 21 | -20 | 15
Cc1ccc(C)c(Nc2cc(C(=O)NCc3cccnc3)c3ccccc3n2)c1 | 4 | -10 | -1 | 10 | -10 | 10
Cc1cccc(C)c1-n1nnnc1C1c2ccccc2C(=O)N1C1CC1 (stereo unspecified) | -6 | 5 | 1 | 2 | 1 | -4
CCN(CC)S(=O)(=O)c1ccc(NC(=O)Nc2cccc(C(F)(F)F)c2)cc1 | 9 | -11 | 9 | 17 | -15 | 30*
Cc1cccc(C)c1-n1c(C)cc(/C=C2\NC(=O)NC2=O)c1C | 1 | 36* | -2 | 0 | 0 | -4
NC(=O)C1CCN(c2cc(Cl)nc(N)n2)CC1 | -15 | 26* | -6 | 2 | 1 | -11
Cc1ccccc1N(Cc1cc(=O)[nH]c2ccccc12)C(=O)C(C)C | -15 | -6 | -2 | 2 | -1 | -5
Cc1ccc(Cn2nnc(C(=O)Nc3cccc(C)c3C)c2N)cc1 | 21 | -20 | 38* | 53* | -4 | 14
CCCc1nnc(NC(=O)c2ccncc2)s1 | 2 | 0 | 2 | 0 | -2 | -3
Cc1ccc(CS(=O)Cc2ccc(C(=O)NCc3ccc(OC(C)C)cc3)o2)cc1 (stereo unspecified) | -15 | -7 | 2 | 16 | 4 | -5
CC1(c2ccc(OC(F)F)cc2)NC(=O)N(CC(=O)Nc2ccc(F)cc2)C1=O (stereo unspecified) | -13 | 19 | 24* | 32* | -5 | 9
COc1ccc(-c2cc(C(=O)N3CCN(c4ccccc4)CC3)c3ccccc3n2)cc1 | 1 | -8 | 0 | 11 | -16 | 18
CC(Oc1ccc2c(-c3ccccc3)cc(=O)oc2c1)C(=O)O (stereo unspecified) | 27* | -12 | -1 | 0 | -5 | 12
CC1CCCCN1S(=O)(=O)c1ccc([N+](=O)[O-])cc1 (stereo unspecified) | 29* | -14 | -24 | 0 | -10 | 11
SMILES | CHRM4 antagonist | CHRM4 PAM | M5 ag | CHRM4 agonist | M5 PAM | M5 antag
COC(=O)C1=NN(C(=O)c2cccc(Br)c2)C(O)(c2ccc(Cl)cc2)C1 (stereo unspecified) | 2 | -5 | 16 | 39* | -11 | 3
Cc1c2c(nc3c(C(=O)NC4CC4)cnn13)CCCC2 | -1 | 3 | -7 | -2 | 6 | -4
CCN(CC)CCNC(=O)c1ccc(NC(C)=O)cc1 | -14 | 2 | 0 | 2 | -2 | 1
O=C(Nc1nnc(COc2ccccc2)s1)c1ccco1 | -8 | 16* | 0 | 3 | 2 | -2
CCc1nnc(NC(=O)CSc2nnc3nc(C)cc(C)n23)s1 | -21 | 18* | -3 | 2 | 0 | 10
CC(=NO)c1ccc2c(c1)Cc1cc([N+](=O)[O-])ccc1-2 | -15 | 9 | -1 | 5 | -5 | 5
COc1ccc(S(=O)(=O)N2CCOC2CNC(=O)C(=O)NCC(C)C)cc1OC (stereo unspecified) | 2 | 0 | -1 | 1 | 1 | 3
Cn1c(Cc2ccccc2)nnc1SCC(=O)N1CCCCC1 | 95* | 11 | -1 | -1 | 2 | -2
COc1ccc(OC)c(NC(=O)c2cc(OC(C)=O)cc(C(=O)Nc3cc(OC)ccc3OC)c2)c1 | 0 | -9 | 5 | 12 | -10 | 13
Cc1ccc(NC(=O)C2(C)Cc3ccccc3C(=O)O2)cc1 (stereo unspecified) | -5 | 25* | 3 | 2 | 16 | -10
COc1ccc(C(=O)Nc2cc(Cl)ccc2OC(=O)c2ccc(OC)cc2)cc1 | -1 | -2 | -1 | 0 | -3 | 5
COc1cc(CNc2ncnc3c2ncn3[C@H]2CN(Cc3cc(OC)c(OC)c(OC)c3)C[C@@H](CO)O2)cc(OC)c1OC | -21 | 22* | -1 | 0 | 2 | -12
COc1ccc2nc(C)cc(NCc3ccc(F)cc3)c2c1 | 27* | -7 | 14 | 32* | -6 | 32*
CCCN1C(=O)c2ccccc2NC1c1ccc(C)cc1 (stereo unspecified) | -6 | -2 | -4 | 0 | -1 | 12
COc1cc(CN2C[C@@H](CO)O[C@@H](n3cnc4c(NCC(C)C)ncnc43)C2)cc(OC)c1OC | -11 | 17* | 2 | 2 | 2 | 17
COc1ccc(Oc2ncnc3sccc23)cc1 | -11 | 11 | -2 | 2 | 18* | -7
